≈ marks a conversion by molar mass, not a printed value.
What was measured:
Klebsiella pneumoniae [1] = test: Antimicrobial activity against ESBL producing Klebsiella pneumoniae 230 isolate infected thigh infection model ICR mouse; assay type: functional, Thigh muscle
In short: (§1)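 Female ICR mice (~25 g) were made neutropenic with cyclophosphamide ip (150 and 100 mg/kg, days −4 and −1) and renally impaired with uranyl nitrate 5 mg/kg ip (day −3). Each thigh got 0.1 ml of 10^5 CFU/ml (or 10^7 for high inoculum) im 2 h pre-therapy. Human-simulated regimens were given sc, three mice per group, for 24 h. Efficacy was the log10 CFU/thigh change versus 0-h controls.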

Klebsiella pneumoniae [2] = test: Antimicrobial activity against ESBL producing Klebsiella pneumoniae 264 isolate; assay type: functional
Klebsiella pneumoniae [3] = test: Antimicrobial activity against ESBL producing Klebsiella pneumoniae 259 isolate; assay type: functional
Klebsiella pneumoniae [4] = test: Antimicrobial activity against ESBL producing Klebsiella pneumoniae 260 isolate; assay type: functional
Escherichia coli [5] = test: Antimicrobial activity against ESBL producing Escherichia coli 322 isolate infected thigh infection model ICR mouse; assay type: functional, Thigh muscle; in short: as §1
Klebsiella pneumoniae [6] = test: Antimicrobial activity against ESBL producing Klebsiella pneumoniae 101 isolate infected thigh infection model ICR mouse; assay type: functional, Thigh muscle; in short: as §1
Escherichia coli [7] = test: Antimicrobial activity against ESBL producing Escherichia coli 312 isolate infected thigh infection model ICR mouse; assay type: functional, Thigh muscle; in short: as §1
Escherichia coli [8] = test: Antimicrobial activity against ESBL producing Escherichia coli 130 isolate infected thigh infection model ICR mouse; assay type: functional, Thigh muscle; in short: as §1
Escherichia coli [9] = test: Antimicrobial activity against ESBL producing Escherichia coli 312 isolate; assay type: functional
Escherichia coli [10] = test: Antimicrobial activity against ESBL producing Escherichia coli 315 isolate infected thigh infection model ICR mouse; assay type: functional, Thigh muscle; in short: as §1
Klebsiella pneumoniae [11] = test: Antimicrobial activity against ESBL producing Klebsiella pneumoniae 270 isolate infected thigh infection model ICR mouse; assay type: functional, Thigh muscle; in short: as §1
Klebsiella pneumoniae [12] = test: Antimicrobial activity against ESBL producing Klebsiella pneumoniae 268 isolate; assay type: functional
Klebsiella pneumoniae [13] = test: Antimicrobial activity against ESBL producing Klebsiella pneumoniae 261 isolate; assay type: functional
Klebsiella pneumoniae [14] = test: Activity against ESBL producing Klebsiella pneumonia 262 isolate at up to 4 ug/ml; assay type: functional
Escherichia coli [15] = test: Antimicrobial activity against ESBL producing Escherichia coli 118 isolate; assay type: functional
Klebsiella pneumoniae [16] = test: Antimicrobial activity against ESBL producing Klebsiella pneumoniae 60 isolate; assay type: functional
Klebsiella pneumoniae [17] = test: Antimicrobial activity against ESBL producing Klebsiella pneumoniae 254 isolate; assay type: functional
Escherichia coli [18] = test: Antimicrobial activity against ESBL producing Escherichia coli 285 isolate; assay type: functional
Klebsiella pneumoniae [19] = test: Antimicrobial activity against ESBL producing Klebsiella pneumoniae 60 isolate infected thigh infection model ICR mouse; assay type: functional, Thigh muscle; in short: as §1
Klebsiella pneumoniae [20] = test: Antimicrobial activity against ESBL producing Klebsiella pneumoniae 270 isolate; assay type: functional
Klebsiella pneumoniae [21] = test: Antimicrobial activity against ESBL producing Klebsiella pneumoniae 254 isolate infected thigh infection model ICR mouse; assay type: functional, Thigh muscle; in short: as §1
Escherichia coli [22] = test: Antimicrobial activity against ESBL producing Escherichia coli 133 isolate; assay type: functional
Escherichia coli [23] = test: Antimicrobial activity against ESBL producing Escherichia coli 285 isolate infected thigh infection model ICR mouse; assay type: functional, Thigh muscle; in short: as §1
Klebsiella pneumoniae [24] = test: Antimicrobial activity against ESBL producing Klebsiella pneumoniae 262 isolate; assay type: functional
Klebsiella pneumoniae [25] = test: Antimicrobial activity against ESBL producing Klebsiella pneumoniae 261 isolate infected thigh infection model ICR mouse; assay type: functional, Thigh muscle; in short: as §1
Klebsiella pneumoniae [26] = test: Antimicrobial activity against ESBL producing Klebsiella pneumoniae 258 isolate; assay type: functional
Escherichia coli [27] = test: Antimicrobial activity against ESBL producing Escherichia coli 315 isolate; assay type: functional
Escherichia coli [28] = test: Antimicrobial activity against ESBL producing Escherichia coli 311 isolate; assay type: functional
Klebsiella pneumoniae [29] = test: Antimicrobial activity against ESBL producing Klebsiella pneumoniae 265 isolate infected thigh infection model ICR mouse; assay type: functional, Thigh muscle; in short: as §1
Klebsiella pneumoniae [30] = test: Antimicrobial activity against ESBL producing Klebsiella pneumoniae 266 isolate; assay type: functional
Klebsiella pneumoniae [31] = test: Antimicrobial activity against ESBL producing Klebsiella pneumoniae 263 isolate infected thigh infection model ICR mouse; assay type: functional, Thigh muscle; in short: as §1
Klebsiella pneumoniae [32] = test: Antimicrobial activity against ESBL producing Klebsiella pneumoniae 256 isolate; assay type: functional
Escherichia coli [33] = test: Antimicrobial activity against ESBL producing Escherichia coli 321 isolate; assay type: functional
Klebsiella pneumoniae [34] = test: Antimicrobial activity against ESBL producing Klebsiella pneumoniae 266 isolate infected thigh infection model ICR mouse; assay type: functional, Thigh muscle; in short: as §1
Escherichia coli [35] = test: Antimicrobial activity against Escherichia coli ATCC 25922 isolate infected thigh infection model ICR mouse; assay type: functional, Thigh muscle; in short: as §1
Klebsiella pneumoniae [36] = test: Antimicrobial activity against ESBL producing Klebsiella pneumoniae 225 isolate; assay type: functional
Escherichia coli [37] = test: Antimicrobial activity against ESBL producing Escherichia coli 243 isolate; assay type: functional
Escherichia coli [38] = test: Antimicrobial activity against ESBL producing Escherichia coli 320 isolate infected thigh infection model ICR mouse; assay type: functional, Thigh muscle; in short: as §1
Klebsiella pneumoniae [39] = test: Antimicrobial activity against ESBL producing Klebsiella pneumoniae 256 isolate infected thigh infection model ICR mouse; assay type: functional, Thigh muscle; in short: as §1
Escherichia coli [40] = test: Antimicrobial activity against ESBL producing Escherichia coli 318 isolate infected thigh infection model ICR mouse; assay type: functional, Thigh muscle; in short: as §1
Escherichia coli [41] = test: Antimicrobial activity against ESBL producing Escherichia coli 322 isolate; assay type: functional
Klebsiella pneumoniae [42] = test: Antimicrobial activity against ESBL producing Klebsiella pneumoniae 255 isolate infected thigh infection model ICR mouse; assay type: functional, Thigh muscle; in short: as §1
Klebsiella pneumoniae [43] = test: Antimicrobial activity against ESBL producing Klebsiella pneumoniae 255 isolate; assay type: functional
Klebsiella pneumoniae [44] = test: Antimicrobial activity against ESBL producing Klebsiella pneumoniae 262 isolate infected thigh infection model ICR mouse; assay type: functional, Thigh muscle; in short: as §1
Klebsiella pneumoniae [45] = test: Antimicrobial activity against ESBL producing Klebsiella pneumoniae 263 isolate; assay type: functional
Klebsiella pneumoniae [46] = test: Bacteriostasis activity against ESBL producing Klebsiella pneumonia 262 isolate at up to 1.5 ug/ml; assay type: functional
Klebsiella pneumoniae [47] = test: Antimicrobial activity against ESBL producing Klebsiella pneumoniae 257 isolate; assay type: functional
Escherichia coli [48] = test: Antimicrobial activity against ESBL producing Escherichia coli 320 isolate; assay type: functional
Klebsiella pneumoniae [49] = test: Antimicrobial activity against ESBL producing Klebsiella pneumoniae 259 isolate infected thigh infection model ICR mouse; assay type: functional, Thigh muscle; in short: as §1
Escherichia coli [50] = test: Antimicrobial activity against ESBL producing Escherichia coli 321 isolate infected thigh infection model ICR mouse; assay type: functional, Thigh muscle; in short: as §1
Klebsiella pneumoniae [51] = test: Antimicrobial activity against ESBL producing Klebsiella pneumoniae 225 isolate infected thigh infection model ICR mouse; assay type: functional, Thigh muscle; in short: as §1
Escherichia coli [52] = test: Antimicrobial activity against Escherichia coli ATCC 25922 isolate; assay type: functional
Escherichia coli [53] = test: Antimicrobial activity against Escherichia coli 120 isolate infected thigh infection model ICR mouse; assay type: functional, Thigh muscle; in short: as §1
Klebsiella pneumoniae [54] = test: Antimicrobial activity against ESBL producing Klebsiella pneumoniae 101 isolate; assay type: functional
Escherichia coli [55] = test: Antimicrobial activity against ESBL producing Escherichia coli 310 isolate infected thigh infection model ICR mouse; assay type: functional, Thigh muscle; in short: as §1
Escherichia coli [56] = test: Antimicrobial activity against Escherichia coli 120 isolate; assay type: functional
Klebsiella pneumoniae [57] = test: Antimicrobial activity against ESBL producing Klebsiella pneumoniae 230 isolate; assay type: functional
Escherichia coli [58] = test: Antimicrobial activity against ESBL producing Escherichia coli 243 isolate infected thigh infection model ICR mouse; assay type: functional, Thigh muscle; in short: as §1
Klebsiella pneumoniae [59] = test: Antimicrobial activity against ESBL producing Klebsiella pneumoniae 264 isolate infected thigh infection model ICR mouse; assay type: functional, Thigh muscle; in short: as §1
Klebsiella pneumoniae [60] = test: Antimicrobial activity against ESBL producing Klebsiella pneumoniae 265 isolate; assay type: functional
Klebsiella pneumoniae [61] = test: Antimicrobial activity against ESBL producing Klebsiella pneumoniae 257 isolate infected thigh infection model ICR mouse; assay type: functional, Thigh muscle; in short: as §1
Klebsiella pneumoniae [62] = test: Antimicrobial activity against ESBL producing Klebsiella pneumoniae 258 isolate infected thigh infection model ICR mouse; assay type: functional, Thigh muscle; in short: as §1
Klebsiella pneumoniae [63] = test: Antimicrobial activity against ESBL producing Klebsiella pneumoniae 260 isolate infected thigh infection model ICR mouse; assay type: functional, Thigh muscle; in short: as §1
Escherichia coli [64] = test: Antimicrobial activity against ESBL producing Escherichia coli 311 isolate infected thigh infection model ICR mouse; assay type: functional, Thigh muscle; in short: as §1
Klebsiella pneumoniae [65] = test: Antimicrobial activity against ESBL producing Klebsiella pneumoniae 268 isolate infected thigh infection model ICR mouse; assay type: functional, Thigh muscle; in short: as §1
Escherichia coli [66] = test: Antimicrobial activity against ESBL producing Escherichia coli 130 isolate; assay type: functional
Escherichia coli [67] = test: Antimicrobial activity against ESBL producing Escherichia coli 310 isolate; assay type: functional
Escherichia coli [68] = test: Antimicrobial activity against ESBL producing Escherichia coli 133 isolate infected thigh infection model ICR mouse; assay type: functional, Thigh muscle; in short: as §1

C[C@@H](O)[C@H]1C(=O)N2C(C(=O)O)=C(S[C@@H]3CN[C@H](C(=O)Nc4cccc(C(=O)O)c4)C3)[C@H](C)[C@H]12
fT>MIC (Klebsiella pneumoniae [1]): 60% | MIC (Klebsiella pneumoniae [2]): 4 µg/mL (≈ 8.41 µM) | MIC (Klebsiella pneumoniae [3]): 16 µg/mL (≈ 33.6 µM) | MIC (Klebsiella pneumoniae [4]): 1 µg/mL (≈ 2.1 µM) | fT>MIC (Escherichia coli [5]): 90% | fT>MIC (Klebsiella pneumoniae [6]): 60% | fT>MIC (Escherichia coli [7]): 53% | fT>MIC (Escherichia coli [8]): 30% | MIC (Escherichia coli [9]): 0.19 µg/mL (≈ 0.4 µM) | fT>MIC (Escherichia coli [10]): 77% | fT>MIC (Klebsiella pneumoniae [11]): 40% | MIC (Klebsiella pneumoniae [12]): 0.25 µg/mL (≈ 0.526 µM) | MIC (Klebsiella pneumoniae [13]): 128 µg/mL (≈ 269 µM) | MIC (Klebsiella pneumoniae [14]): 4 µg/mL (≈ 8.41 µM) | MIC (Escherichia coli [15]): 0.012 µg/mL (≈ 0.0252 µM) | MIC (Klebsiella pneumoniae [16]): 0.012 µg/mL (≈ 0.0252 µM) | MIC (Klebsiella pneumoniae [17]): 16 µg/mL (≈ 33.6 µM) | MIC (Escherichia coli [18]): 0.023 µg/mL (≈ 0.0484 µM) | fT>MIC (Klebsiella pneumoniae [19]): 90% | MIC (Klebsiella pneumoniae [20]): 0.5 µg/mL (≈ 1.05 µM) | fT>MIC (Klebsiella pneumoniae [21]): 0% | MIC (Escherichia coli [22]): 1.5 µg/mL (≈ 3.15 µM) | fT>MIC (Escherichia coli [23]): 80% | MIC (Klebsiella pneumoniae [24]): 64 µg/mL (≈ 135 µM) | fT>MIC (Klebsiella pneumoniae [25]): 0% | MIC (Klebsiella pneumoniae [26]): 16 µg/mL (≈ 33.6 µM) | MIC (Escherichia coli [27]): 0.032 µg/mL (≈ 0.0673 µM) | MIC (Escherichia coli [28]): 4 µg/mL (≈ 8.41 µM) | fT>MIC (Klebsiella pneumoniae [29]): 40% | MIC (Klebsiella pneumoniae [30]): 8 µg/mL (≈ 16.8 µM) | fT>MIC (Klebsiella pneumoniae [31]): 0% | MIC (Klebsiella pneumoniae [32]): 32 µg/mL (≈ 67.3 µM) | MIC (Escherichia coli [33]): 0.012 µg/mL (≈ 0.0252 µM) | fT>MIC (Klebsiella pneumoniae [34]): 0% | fT>MIC (Escherichia coli [35]): 93% | MIC (Klebsiella pneumoniae [36]): 0.016 µg/mL (≈ 0.0336 µM) | MIC (Escherichia coli [37]): 0.064 µg/mL (≈ 0.135 µM) | fT>MIC (Escherichia coli [38]): 40% | fT>MIC (Klebsiella pneumoniae [39]): 0% | fT>MIC (Escherichia coli [40]): 90% | MIC (Escherichia coli [41]): 0.012 µg/mL (≈ 0.0252 µM) | fT>MIC (Klebsiella pneumoniae [42]): 20% | MIC (Klebsiella pneumoniae [43]): 2 µg/mL (≈ 4.21 µM) | fT>MIC (Klebsiella pneumoniae [44]): 0% | MIC (Klebsiella pneumoniae [45]): 8 µg/mL (≈ 16.8 µM) | MIC (Klebsiella pneumoniae [46]): 1.5 µg/mL (≈ 3.15 µM) | MIC (Klebsiella pneumoniae [47]): 16 µg/mL (≈ 33.6 µM) | MIC (Escherichia coli [48]): 0.5 µg/mL (≈ 1.05 µM) | fT>MIC (Klebsiella pneumoniae [49]): 0% | fT>MIC (Escherichia coli [50]): 90% | fT>MIC (Klebsiella pneumoniae [51]): 87% | MIC (Escherichia coli [52]): 0.008 µg/mL (≈ 0.0168 µM) | fT>MIC (Escherichia coli [53]): 77% | MIC (Klebsiella pneumoniae [54]): 0.094 µg/mL (≈ 0.198 µM) | fT>MIC (Escherichia coli [55]): 67% | MIC (Escherichia coli [56]): 0.03 µg/mL (≈ 0.0631 µM) | MIC (Klebsiella pneumoniae [57]): 0.094 µg/mL (≈ 0.198 µM) | fT>MIC (Escherichia coli [58]): 67% | fT>MIC (Klebsiella pneumoniae [59]): 10% | MIC (Klebsiella pneumoniae [60]): 0.5 µg/mL (≈ 1.05 µM) | fT>MIC (Klebsiella pneumoniae [61]): 0% | fT>MIC (Klebsiella pneumoniae [62]): 0% | fT>MIC (Klebsiella pneumoniae [63]): 30% | fT>MIC (Escherichia coli [64]): 10% | fT>MIC (Klebsiella pneumoniae [65]): 47% | MIC (Escherichia coli [66]): 1 µg/mL (≈ 2.1 µM) | MIC (Escherichia coli [67]): 0.064 µg/mL (≈ 0.135 µM) | fT>MIC (Escherichia coli [68]): 23%

— ChEMBL document CHEMBL1147115 (2007)
